Laboratory results as given in ChEMBL document CHEMBL5257128, “Design, synthesis and biological evaluation of covalent peptidomimetic 3CL protease inhibitors containing nitrile moiety” (Bioorg Med Chem, 2023).

Assays:
[1] = Cmax in mouse at 10 mg/kg, iv by LC-MS/MS analysis; format: ADME, organism-based; parameters: dose 10 mg/kg, route iv; details: in vivo
[2] = Cmax in mouse at 20 mg/kg, po by LC-MS/MS analysis; format: ADME, organism-based; parameters: dose 20 mg/kg, route po; details: in vivo
[3] = Observed AUCinfinity in mouse at 20 mg/kg, po by LC-MS/MS analysis; format: ADME, organism-based; parameters: dose 20 mg/kg, route po; details: in vivo
[4] = Observed MRTinfinity in mouse at 20 mg/kg, po by LC-MS/MS analysis; format: ADME, organism-based; details: in vivo
[5] = Oral bioavailability in mouse at 20 mg/kg by LC-MS/MS analysis; format: ADME, organism-based; details: in vivo
[6] = Observed AUCinfinity in mouse at 10 mg/kg, iv by LC-MS/MS analysis; format: ADME, organism-based; parameters: dose 10 mg/kg, route iv; details: in vivo
SARS-CoV-2 = experiment: Antiviral activity against SARS-CoV-2 infected in African green monkey Vero E6 cells pre-incubated for 1 hr followed by viral infection measured after 2 hrs by qRT-PCR analysis; format: functional, organism-based; details: Severe acute respiratory syndrome coronavirus 2, Vero C1008
[7] = Observed volume of distribution at steady state in mouse at 10 mg/kg, iv by LC-MS/MS analysis; format: ADME, organism-based; details: in vivo
[8] = Metabolic stability in human liver microsomes assessed as half life in presence of NADPH incubated upto 45 mins by LC/MS analysis; format: ADME, Microsome; details: 0.75 h
Method in brief: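 Human or mouse liver microsomes, final protein 0.5 mg/mL, in K/Mg buffer. Compound was added from a 1.5 µM spiking solution containing 0.75 mg/mL microsomes, then preincubated 5 min at 37 °C. The reaction was started with NADPH (6 mM stock) and sampled at 0, 5, 15, 30 and 45 min. Samples were quenched with acetonitrile containing internal standard, centrifuged, and the supernatant analysed by LC/MS.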

[9] = Observed MRTinfinity in mouse at 10 mg/kg, iv by LC-MS/MS analysis; format: ADME, organism-based; details: in vivo
[10] = Tmax in mouse at 10 mg/kg, iv by LC-MS/MS analysis; format: ADME, organism-based; details: in vivo
[11] = Metabolic stability in mouse liver microsomes assessed as half life in presence of NADPH incubated upto 45 mins by LC/MS analysis; format: ADME, Microsome; details: 0.75 h
Method in brief: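 Mouse liver microsomes at 0.5 mg/mL final protein in K/Mg buffer, preincubated 5 min at 37 °C. Reaction started with NADPH (6 mM stock) and sampled at 0, 5, 15, 30 and 45 min. Each sample was quenched with acetonitrile containing internal standard, centrifuged, diluted with water, and analysed by LC/MS for remaining parent.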

[12] = AUClast in mouse at 20 mg/kg, po by LC-MS/MS analysis; format: ADME, organism-based; parameters: dose 20 mg/kg, route po; details: in vivo
[13] = AUClast in mouse at 10 mg/kg, iv by LC-MS/MS analysis; format: ADME, organism-based; parameters: dose 10 mg/kg, route iv; details: in vivo
[14] = biological target: Replicase polyprotein 1ab (Severe acute respiratory syndrome coronavirus 2, UniProt P0DTD1); experiment: Inhibition of full length SARS-CoV-2 3CL protease expressed in Escherichia coli BL21 (DE3) using Dacyl-KTSAVLQSGFRKME-Edans fluorogenic peptide as substrate pre-incubated for 10 mins followed by substrate addition by FRET assay
Vero C1008 = experiment: Cytotoxicity against African green monkey Vero E6 cells assessed as reduction in cell viability measured after 24 hrs by CCK8 assay; format: toxicity, cell-based; details: chlorocebus sabaeus, vero c1008, 24 h
[15] = Tmax in mouse at 20 mg/kg, po by LC-MS/MS analysis; format: ADME, organism-based; details: in vivo
[16] = Selectivity Index, ratio of CC50 for African green monkey Vero E6 cells to EC50 for antiviral activity against SARS-CoV-2 infected in African green monkey Vero E6; format: toxicity, Vero C1008; details: read-out: Ratio CC50/EC50
[17] = Half life in mouse at 20 mg/kg, po by LC-MS/MS analysis; format: ADME, organism-based; details: in vivo
[18] = Half life in mouse at 10 mg/kg, iv by LC-MS/MS analysis; format: ADME, organism-based; details: in vivo

| Structure (SMILES) | Cmax [1] [ng/mL] | Cmax [2] [ng/mL] | AUC [3] [ng·h/mL] | MRT [4] [min] | F [5] [%] | AUC [6] [ng·h/mL] | EC50 (SARS-CoV-2) [nM] | t1/2 [8] [min] | MRT [9] [min] | Tmax [10] [min] | t1/2 [11] [min] | AUClast [12] [ng·h/mL] | AUClast [13] [ng·h/mL] | IC50 [14] [nM] | other results |
| --- | --- | --- | --- | --- | --- | --- | --- | --- | --- | --- | --- | --- | --- | --- | --- |
| CC(C)(C)[C@H](NC(=O)C(F)(F)F)C(=O)N1C[C@H]2[C@@H]([C@H]1C(=O)N[C@H](C#N)C[C@@H]1CCNC1=O)C2(C)C | 9630 | 2521.64 | 2311.94 | 51 | 34.59 | 3361.32 | 580 | 37.93 | 23.4 | 4.98 | 4.64 | 2308.32 | 3336.46 | – | Vdss ([7]; iv, 10 mg/kg): 1.18 L/kg |
| CC(C)(C)[C@H](NS(=O)(=O)C1CC1)C(=O)N1C[C@H]2[C@@H]([C@H]1C(=O)N[C@H](C#N)C[C@@H]1CCNC1=O)C2(C)C | – | – | – | – | – | – | – | – | – | – | – | – | – | 22.8 | – |
| CC(C)(C)[C@H](NC(=O)C(F)(F)F)C(=O)N1CC2(CC2)C[C@H]1C(=O)N[C@H](C#N)C[C@@H]1CCNC1=O | – | – | – | – | – | – | – | – | – | – | – | – | – | 36.8 | – |
| CC(C)(C)[C@H](NS(=O)(=O)C(F)(F)F)C(=O)N1C[C@H]2[C@@H]([C@H]1C(=O)N[C@H](C#N)C[C@@H]1CCNC1=O)C2(C)C | 10500 | 2052.36 | 1904.9 | 48 | 23.09 | 4120.05 | 170 | 652.17 | 17.4 | 4.8 | 97.89 | 1901.84 | 4118.55 | 22.4 | CC50 (Vero C1008): > 200000 nM; Tmax [15]: 30 min; selectivity ratio [16]: > 1500; t1/2 [17]: 42.6 min; Vd ([7]; read-out: Vdss): 0.69 L/kg; t1/2 [18]: 21 min |
| CC(C)(C)[C@H](NC(=O)C(F)(F)F)C(=O)N1[C@@H]2CC[C@@H](C2)[C@H]1C(=O)N[C@H](C#N)C[C@@H]1CCNC1=O | – | – | – | – | – | – | – | – | – | – | – | – | – | 54.6 | – |
